The test system of one assay is JVM-2. Put plainly: Induction of apoptosis in human JVM-2 cells assessed as dead cells incubated for 6 days by annexin-V/FITC propidium iodide staining based flow cytometry analysis. The class given is functional, cell-based. The note with it: dose <= 5000.0 nM, time 6.0 day. In general terms: In flow cytometry, cells or beads pass a laser one at a time.
In assay [1] the test system is Z-138. Put plainly: Induction of cell cycle arrest in human Z138 cells assessed as decrease in 2n cell population measured upto 1000 nM measured for 2 to 5 days by propidium iodide staining based flow cytometric analysis. The class given is functional. As to conditions: time 2-5 day.
Another assay relates to MCF7. In words: Induction of cell cycle arrest in human MCF7 cells assessed as increase in 2n cell population measured upto 5000 nM measured for 2 to 7 days by propidium iodide staining based flow cytometric analysis. The class given is functional. As to conditions: time 2-7 day.
Assay [2] relates to Z-138. In words: Induction of cell cycle arrest in human Z138 cells assessed as decrease in 4n cell population measured upto 1000 nM measured for 2 to 5 days by propidium iodide staining based flow cytometric analysis. The class given is functional. The note with it: time 2-5 day.
Assay [3] relates to Z-138. Put plainly: Antitumor activity against human Z138 cells xenografted in mouse at 25 to 50 mg/kg, po qd measured at 14 to 21 days. Type of assay: functional, organism-based. The note with it: dose lower […], dose upper 50.0 mg/kg, time 14-21 day. In general terms: In xenograft studies the graft and the host belong to different species.
A further assay relates to HMCB cell line. Put plainly: Antiproliferative activity against human HMCB cell line assessed as cell growth inhibition incubated for 10 days. The class given is functional. As to conditions: 240 h, time 10 day. The procedure, abridged: (§1)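 Outsourced panel run in 384-well plates. Cells were grown in RPMI-1640/10% FBS or a special medium at 37°C, 5% CO2. Compound was added 24 h after seeding as a 10-point, 3.16-fold series in 0.1% DMSO. Medium was refreshed and cells re-dosed at 168 h, with a time-zero plate kept. At 240 h cells were fixed, nuclei stained and imaged. gIC50 is growth midway between untreated and time zero, from a 4-parameter fit.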

For another assay, the system named is DLD-1. Put plainly: Antiproliferative activity against human DLD-1 cells assessed as cell growth inhibition incubated for 10 days. The class given is functional. The note with it: DLD-1, 240 h, time 10 day. In a few lines: as §1
Another assay deals with A101D. Put plainly: Antiproliferative activity against human A101D cells assessed as cell growth inhibition incubated for 10 days. The class given is functional. The note with it: 240 h, time 10 day. The procedure, abridged:
(§2)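 Cells kept in RPMI-1640 with 10% FBS, 2 mM L-alanyl-L-glutamine and 1 mM Na pyruvate (or a special medium) at 37°C, 5% CO2. Compound added 24 h after seeding, 10 concentrations in 3.16-fold dilution, 0.1% DMSO final. Medium replaced and cells re-dosed at 168 h; 240 h incubation. Nuclei fixed, dye-stained and imaged. gIC50 = growth midway between untreated and time-zero cell counts, from a 4-parameter fit.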

Another assay relates to Ramos. Put plainly: Antiproliferative activity against human Ramos cells assessed as cell growth inhibition incubated for 10 days. The class given is functional. As to conditions: 240 h, time 10 day.
Another assay concerns DBTRG-05MG. In words: Antiproliferative activity against human DBTRG-05MG cells assessed as cell growth inhibition incubated for 10 days. The class given is functional. The note with it: 240 h, time 10 day. The procedure, abridged: as §1
The next assay deals with RD. In words: Antiproliferative activity against human RD cells assessed as cell growth inhibition incubated for 10 days. The class given is functional. The note with it: 240 h, time 10 day.
Assay [4] deals with Protein arginine N-methyltransferase 5 (Homo sapiens) (UniProt O14744). Put plainly: Inhibition of PRMT5 in human Z138 cells assessed as effect on KHSRP level by measuring fold change by LC-MS/MS analysis relative to control. Type of assay: cell-based.
For another assay, the system named is SCC-25. Put plainly: Antiproliferative activity against human SCC-25 cells assessed as cell growth inhibition incubated for 10 days. The class given is functional. The note with it: SCC-25, 240 h, time 10 day.
Another assay relates to SK-N-DZ. In words: Antiproliferative activity against human SK-N-DZ cells assessed as cell growth inhibition incubated for 10 days. Type of assay: functional. The note with it: 240 h, time 10 day.
A further assay relates to U-2940. Put plainly: Antiproliferative activity against human U-2940 cells assessed as reduction in cell viability. Type of assay: functional, cell-based.
A further assay concerns CFPAC-1. Put plainly: Antiproliferative activity against human CFPAC-1 cells assessed as cell growth inhibition incubated for 10 days. Type of assay: functional. As to conditions: CFPAC-1, 240 h, time 10 day. The procedure, abridged: as §2
The subject of another assay is SK-NEP-1. In words: Antiproliferative activity against human SK-NEP-1 cells assessed as cell growth inhibition incubated for 10 days. The class given is functional. The note with it: SK-NEP-1, 240 h, time 10 day.
The subject of another assay is SW872. Put plainly: Antiproliferative activity against human SW872 cells assessed as cell growth inhibition incubated for 10 days. The class given is functional. As to conditions: SW872, 240 h, time 10 day.
The subject of a further assay is HLE. In words: Antiproliferative activity against human HLE cells assessed as cell growth inhibition incubated for 10 days. The class given is functional. The note with it: 240 h, time 10 day. The procedure, abridged: as §1
The next assay concerns RL95-2. In words: Antiproliferative activity against human RL95-2 cells assessed as cell growth inhibition incubated for 10 days. Type of assay: functional. As to conditions: RL95-2, 240 h, time 10 day.
The subject of a further assay is SW900. In words: Antiproliferative activity against human SW900 cells assessed as cell growth inhibition incubated for 10 days. Type of assay: functional. As to conditions: SW900, 240 h, time 10 day.
In another assay the test system is U-87 MG. In words: Antiproliferative activity against human U-87 MG cells assessed as cell growth inhibition incubated for 10 days. Type of assay: functional, U-87MG ATCC. As to conditions: 240 h, time 10 day.
The next assay relates to MHH-PREB-1. In words: Antiproliferative activity against human MHH-PREB-1 cells assessed as cell growth inhibition incubated for 10 days. Type of assay: functional. As to conditions: MHH-PREB-1, 240 h, time 10 day.
Another assay relates to CAKI-2. In words: Antiproliferative activity against human CAKI-2 cells assessed as cell growth inhibition incubated for 10 days. The class given is functional. As to conditions: CAKI-2, 240 h, time 10 day. The procedure, abridged:
as §2

Assay [5] has as its system Z-138. Put plainly: Induction of cell cycle arrest in p53 knockout human Z138 cells assessed as accumulation of cells at G1 phase at 50 to 500 nM incubated for 4 days. As to conditions: dose 50-500 nM, time 4.0 day. Type of assay: functional, cell-based.
Assay [6] deals with Protein arginine N-methyltransferase 5 (Homo sapiens) (UniProt O14744). Put plainly: Inhibition of PRMT5 in human Z138 cells expressing full length MDM4 at 1 to 100000 nM incubated for 3 to 6 days. The note with it: dose 1-100000 nM, time 3-6 day. Type of assay: cell-based.
The target is the same in assay [7]. Put plainly: Inhibition of PRMT5 in p53 knockout human Z138 cells effect on p21 expression at 500 nM incubated for 3 to 11 days by Western blot analysis. The class given is cell-based. The note with it: time 3-11 day.
The subject of another assay is NCI-H661. Put plainly: Antiproliferative activity against human NCI-H661 cells assessed as cell growth inhibition incubated for 10 days. The class given is functional. The note with it: NCI-H661, 240 h, time 10 day.
The subject of the next assay is D283 Med. Put plainly: Antiproliferative activity against human D283 Med cells assessed as cell growth inhibition incubated for 10 days. The class given is functional. The note with it: 240 h, time 10 day. In a few lines: as §1
Another assay deals with AN3-CA. In words: Antiproliferative activity against human AN3-CA cells assessed as cell growth inhibition incubated for 10 days. The note with it: 240 h, time 10 day. Type of assay: functional. In a few lines: as §2
The next assay has as its system BV-173. Put plainly: Antiproliferative activity against human BV-173 cells assessed as cell growth inhibition incubated for 10 days. Type of assay: functional. The note with it: BV-173, 240 h, time 10 day. The procedure, abridged:
as §2

A further assay concerns SNU-423. Put plainly: Antiproliferative activity against human SNU-423 cells assessed as cell growth inhibition incubated for 10 days. The class given is functional. As to conditions: SNU-423, 240 h, time 10 day.
The subject of a further assay is DB. In words: Antiproliferative activity against human DB cells assessed as cell growth inhibition incubated for 10 days. Type of assay: functional. The note with it: 240 h, time 10 day. In a few lines: as §1
Assay [8] in a line: Antiproliferative activity against human RKOAS451 cells assessed as cell growth inhibition incubated for 10 days. Type of assay: functional. As to conditions: RKOAS451, 240 h, time 10 day.
For the next assay, the system named is CAL-27. Put plainly: Antiproliferative activity against human CAL-27 cells assessed as cell growth inhibition incubated for 10 days. Type of assay: functional. As to conditions: CAL-27, 240 h, time 10 day. The procedure, abridged: as §2
A further assay has as its system DOHH-2. Put plainly: Antiproliferative activity against human DOHH-2 cells assessed as cell growth inhibition incubated for 10 days. Type of assay: functional. As to conditions: DOHH-2, 240 h, time 10 day. In a few lines: as §1
For another assay, the system named is NCI-H596. Put plainly: Antiproliferative activity against human NCI-H596 cells assessed as cell growth inhibition incubated for 10 days. The class given is functional. The note with it: NCI-H596, 240 h, time 10 day.

Calls of active or inactive are those of the source. No cut-off for these calls is given here.

Chain of Protein arginine N-methyltransferase 5 (Homo sapiens) (O14744 whole entry): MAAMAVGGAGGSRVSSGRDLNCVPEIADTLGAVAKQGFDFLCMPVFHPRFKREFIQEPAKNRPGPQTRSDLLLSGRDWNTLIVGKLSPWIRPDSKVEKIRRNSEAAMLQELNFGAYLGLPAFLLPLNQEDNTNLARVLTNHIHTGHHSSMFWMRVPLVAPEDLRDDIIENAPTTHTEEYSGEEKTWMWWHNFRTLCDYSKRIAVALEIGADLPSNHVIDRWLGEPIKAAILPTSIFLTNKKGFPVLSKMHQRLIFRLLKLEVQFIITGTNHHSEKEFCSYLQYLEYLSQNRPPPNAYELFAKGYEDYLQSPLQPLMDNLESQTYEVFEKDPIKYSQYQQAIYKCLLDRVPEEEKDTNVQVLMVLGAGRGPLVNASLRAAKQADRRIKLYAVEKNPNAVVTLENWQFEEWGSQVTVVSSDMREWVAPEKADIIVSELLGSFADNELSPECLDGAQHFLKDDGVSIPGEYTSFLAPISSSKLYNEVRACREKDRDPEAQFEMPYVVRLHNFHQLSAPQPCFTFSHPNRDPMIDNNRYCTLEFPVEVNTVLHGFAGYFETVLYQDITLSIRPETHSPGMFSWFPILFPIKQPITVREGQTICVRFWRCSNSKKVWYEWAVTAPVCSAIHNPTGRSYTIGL

In the case of `CC(=O)N1CCC(Nc2cc(C(=O)NC[C@H](O)CN3CCc4ccccc4C3)ncn2)CC1` [PEMRAMETOSTAT], the Activity result in the assay with JVM-2 is “Dose-Dependent Effect”. The outcome in the assay on Z-138 [1], with MCF7, with Z-138 [2] and in the assay on Z-138 [3] was Active.

As a reminder, the GI50 is the concentration that inhibits growth by half. Turning to `O=C(NC[C@H](O)CN1CCc2ccccc2C1)c1ccnc(NC2CCC2)c1`, the GI50 with HMCB cell line turned out to be 0.666 µM; in the assay with DLD-1, 0.134 µM; in the assay on A101D, 0.19 µM; in the assay on Ramos, 0.546 µM; with DBTRG-05MG, 0.156 µM; in the assay with RD it was 0.639 µM. Besides, the GI50 in the assay on SCC-25 turned out to be 0.273 µM; in the assay on SK-N-DZ, 0.257 µM; with CFPAC-1, 0.0523 µM; in the assay with SK-NEP-1 it was 0.264 µM; in the assay with SW872 it was 0.054 µM; in the assay with HLE, 0.174 µM. Moreover, the GI50 was found to be 0.218 µM in the assay on RL95-2; 3.25 µM in the assay on SW900; 0.0676 µM in the assay with U-87 MG; 10 µM in the assay on MHH-PREB-1; 0.114 µM with CAKI-2; 0.152 µM with NCI-H661. In addition, the GI50 with D283 Med was 0.0235 µM; in the assay on AN3-CA, 0.254 µM; with BV-173 it was 0.0106 µM; in the assay on SNU-423, 0.066 µM; with DB, 0.00251 µM; in [8] it was 0.113 µM. Also, the GI50 in the assay with CAL-27 amounted to 0.103 µM; with DOHH-2, 0.157 µM; with NCI-H596 it was 0.188 µM. Besides, in [4], the fold change (FC) is -7.8. The outcome in the assay on U-2940 and with Z-138 [5] was Active. Further, the inhibition entry in assay [6] and in [7] was “inactive” in each case.

The values above are taken from ChEMBL document CHEMBL5653630, “Activation of the p53-MDM4 regulatory axis defines the anti-tumour response to PRMT5 inhibition through its role in regulating cellular splicing” (Sci Rep, 2018).
